Laboratory results published in paper PMC4929832 (Nature, 2016).

Columns and labels:
[1] = target: AKT2 (Homo sapiens, UniProt P31751); experiment: kinase panel; type: biochemical
[2] = target: FYN (Homo sapiens, UniProt P06241); experiment: kinase panel; type: biochemical
[3] = target: AKT3 (Homo sapiens, UniProt Q9Y243); experiment: kinase panel; type: biochemical
[4] = target: CLK1 (Homo sapiens, UniProt P49759); experiment: kinase panel; type: biochemical
[5] = target: GRK6 (Homo sapiens, UniProt P43250); experiment: kinase panel; type: biochemical
[6] = target: PDK1 (Homo sapiens, UniProt O15530); experiment: kinase panel; type: biochemical
[7] = target: PHK-GAMMA1 (Homo sapiens, UniProt Q16816); experiment: kinase panel; type: biochemical
[8] = target: AMP-A2B1G1 (Homo sapiens, UniProt P54646); experiment: kinase panel; type: biochemical
[9] = target: PI3K-DELTA (Homo sapiens, UniProt O00329); experiment: kinase panel; type: biochemical
[10] = target: SIK (Homo sapiens, UniProt P57059); experiment: kinase panel; type: biochemical
[11] = target: MET (Homo sapiens, UniProt P08581); experiment: kinase panel; type: biochemical
[12] = target: HIPK3 (Homo sapiens, UniProt Q9H422); experiment: kinase panel; type: biochemical
[13] = target: PIM1 (Homo sapiens, UniProt P11309); experiment: kinase panel; type: biochemical
PIM1, sequence (P11309 whole entry): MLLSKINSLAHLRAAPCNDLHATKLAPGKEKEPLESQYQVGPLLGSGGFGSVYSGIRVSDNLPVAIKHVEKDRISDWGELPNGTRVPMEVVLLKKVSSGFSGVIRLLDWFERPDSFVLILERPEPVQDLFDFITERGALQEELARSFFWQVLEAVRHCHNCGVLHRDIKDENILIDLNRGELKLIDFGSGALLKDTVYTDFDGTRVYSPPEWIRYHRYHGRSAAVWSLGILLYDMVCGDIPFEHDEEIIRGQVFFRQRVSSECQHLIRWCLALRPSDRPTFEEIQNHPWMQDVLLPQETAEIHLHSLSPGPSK

[14] = target: SPHK2 (Homo sapiens, UniProt Q9NRA0); experiment: kinase panel; type: biochemical
SPHK2, sequence (Q9NRA0 whole entry): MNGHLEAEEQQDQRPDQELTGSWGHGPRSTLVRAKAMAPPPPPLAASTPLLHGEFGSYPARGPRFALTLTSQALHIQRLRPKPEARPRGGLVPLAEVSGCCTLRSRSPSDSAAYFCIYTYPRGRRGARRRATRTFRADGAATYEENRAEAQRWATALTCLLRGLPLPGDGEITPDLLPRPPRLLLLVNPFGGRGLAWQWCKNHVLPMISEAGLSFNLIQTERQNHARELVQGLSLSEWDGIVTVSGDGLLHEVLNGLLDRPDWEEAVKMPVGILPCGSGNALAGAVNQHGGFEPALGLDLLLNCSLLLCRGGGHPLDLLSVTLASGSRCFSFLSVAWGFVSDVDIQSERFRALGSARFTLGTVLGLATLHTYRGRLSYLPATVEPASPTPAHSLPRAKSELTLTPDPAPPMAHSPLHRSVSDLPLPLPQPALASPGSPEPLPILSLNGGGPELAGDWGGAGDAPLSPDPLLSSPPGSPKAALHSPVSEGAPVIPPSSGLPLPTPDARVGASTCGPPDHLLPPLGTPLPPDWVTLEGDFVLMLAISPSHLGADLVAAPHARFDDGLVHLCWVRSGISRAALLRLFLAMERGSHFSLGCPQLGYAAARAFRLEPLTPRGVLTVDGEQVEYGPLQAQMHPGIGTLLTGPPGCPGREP

[15] = target: BRK (Homo sapiens, UniProt Q13882); experiment: kinase panel; type: biochemical
BRK, sequence (Q13882 whole entry): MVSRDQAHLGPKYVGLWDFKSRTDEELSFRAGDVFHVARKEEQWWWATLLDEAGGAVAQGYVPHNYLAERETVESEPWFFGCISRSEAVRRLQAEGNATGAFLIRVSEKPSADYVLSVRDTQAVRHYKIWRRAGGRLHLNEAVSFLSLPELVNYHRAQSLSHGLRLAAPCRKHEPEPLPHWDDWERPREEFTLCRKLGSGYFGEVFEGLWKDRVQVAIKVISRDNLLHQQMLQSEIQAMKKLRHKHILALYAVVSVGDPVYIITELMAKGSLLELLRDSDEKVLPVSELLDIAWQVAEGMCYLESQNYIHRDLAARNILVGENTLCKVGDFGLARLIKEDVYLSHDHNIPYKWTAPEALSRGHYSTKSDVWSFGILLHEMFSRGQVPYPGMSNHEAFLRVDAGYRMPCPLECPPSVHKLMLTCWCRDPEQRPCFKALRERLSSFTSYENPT

[16] = target: BRSK1 (Homo sapiens, UniProt Q8TDC3); experiment: kinase panel; type: biochemical
BRSK1, sequence (Q8TDC3 whole entry): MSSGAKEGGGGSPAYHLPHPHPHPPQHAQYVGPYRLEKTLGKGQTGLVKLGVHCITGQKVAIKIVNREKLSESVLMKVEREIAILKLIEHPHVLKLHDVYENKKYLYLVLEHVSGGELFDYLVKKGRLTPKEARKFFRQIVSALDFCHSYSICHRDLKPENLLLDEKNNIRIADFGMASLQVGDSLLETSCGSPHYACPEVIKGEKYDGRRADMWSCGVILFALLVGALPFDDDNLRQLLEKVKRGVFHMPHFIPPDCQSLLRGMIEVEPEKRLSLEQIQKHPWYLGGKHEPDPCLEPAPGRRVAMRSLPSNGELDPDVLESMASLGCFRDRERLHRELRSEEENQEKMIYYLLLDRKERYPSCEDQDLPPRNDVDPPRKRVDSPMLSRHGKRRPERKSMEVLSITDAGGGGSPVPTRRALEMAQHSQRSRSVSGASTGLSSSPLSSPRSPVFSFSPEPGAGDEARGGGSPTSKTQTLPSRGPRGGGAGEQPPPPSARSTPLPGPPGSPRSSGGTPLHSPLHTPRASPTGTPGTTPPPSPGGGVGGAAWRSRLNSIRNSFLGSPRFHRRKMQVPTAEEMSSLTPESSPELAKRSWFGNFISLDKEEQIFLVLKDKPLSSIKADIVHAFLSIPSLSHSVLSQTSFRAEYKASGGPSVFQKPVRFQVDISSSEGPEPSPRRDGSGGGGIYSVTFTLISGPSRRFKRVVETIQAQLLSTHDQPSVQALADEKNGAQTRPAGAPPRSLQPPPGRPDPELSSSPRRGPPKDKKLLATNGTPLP

[17] = target: MSSK1 (Homo sapiens, UniProt Q9UPE1); experiment: kinase panel; type: biochemical
[18] = target: MST1 (Homo sapiens, UniProt Q13043); experiment: kinase panel; type: biochemical
[19] = target: IRAK4 (Homo sapiens, UniProt Q9NWZ3); experiment: kinase panel; type: biochemical
IRAK4, sequence (Q9NWZ3 whole entry): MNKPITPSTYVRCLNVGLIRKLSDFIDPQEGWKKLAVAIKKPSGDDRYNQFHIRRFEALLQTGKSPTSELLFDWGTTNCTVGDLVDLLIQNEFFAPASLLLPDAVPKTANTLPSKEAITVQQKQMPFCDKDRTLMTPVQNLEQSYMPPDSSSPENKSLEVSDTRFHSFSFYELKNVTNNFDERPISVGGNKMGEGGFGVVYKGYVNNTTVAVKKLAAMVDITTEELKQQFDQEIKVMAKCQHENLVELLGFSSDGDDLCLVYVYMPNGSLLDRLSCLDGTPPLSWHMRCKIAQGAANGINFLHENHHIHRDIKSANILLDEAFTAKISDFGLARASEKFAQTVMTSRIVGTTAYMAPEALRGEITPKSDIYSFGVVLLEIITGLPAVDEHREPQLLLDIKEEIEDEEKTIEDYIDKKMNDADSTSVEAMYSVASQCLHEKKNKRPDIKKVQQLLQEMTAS

[20] = target: MST2 (Homo sapiens, UniProt Q13188); experiment: kinase panel; type: biochemical
[21] = target: SYK (Homo sapiens, UniProt P43405); experiment: kinase panel; type: biochemical
[22] = target: MUSK (Homo sapiens, UniProt O15146); experiment: kinase panel; type: biochemical
[23] = target: EPH-A8 (Homo sapiens, UniProt P29322); experiment: kinase panel; type: biochemical
[24] = target: JNK2 (Homo sapiens, UniProt P45984); experiment: kinase panel; type: biochemical
[25] = target: PLK1 (Homo sapiens, UniProt P53350); experiment: kinase panel; type: biochemical
[26] = target: CDK2-CYCLINA (Homo sapiens, UniProt P24941); experiment: kinase panel; type: biochemical
[27] = target: ERB-B2 (Homo sapiens, UniProt P04626); experiment: kinase panel; type: biochemical
[28] = target: PLK4 (Homo sapiens, UniProt O00444); experiment: kinase panel; type: biochemical
[29] = target: PRKD1 (Homo sapiens, UniProt Q15139); experiment: kinase panel; type: biochemical
[30] = target: P38-BETA (Homo sapiens, UniProt Q15759); experiment: kinase panel; type: biochemical
P38-BETA, sequence (Q15759 whole entry): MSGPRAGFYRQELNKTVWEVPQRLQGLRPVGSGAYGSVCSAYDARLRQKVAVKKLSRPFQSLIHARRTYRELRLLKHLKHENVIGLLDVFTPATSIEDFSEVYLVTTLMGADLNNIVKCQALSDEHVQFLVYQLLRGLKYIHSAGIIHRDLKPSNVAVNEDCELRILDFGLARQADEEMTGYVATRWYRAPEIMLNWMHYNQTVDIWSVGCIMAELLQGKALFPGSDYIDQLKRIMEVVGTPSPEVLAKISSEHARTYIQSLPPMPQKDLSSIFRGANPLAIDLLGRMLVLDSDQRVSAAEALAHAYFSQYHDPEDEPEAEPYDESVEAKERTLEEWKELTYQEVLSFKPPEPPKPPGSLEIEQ

[31] = target: PRKD3 (Homo sapiens, UniProt O94806); experiment: kinase panel; type: biochemical
PRKD3, sequence (O94806 whole entry): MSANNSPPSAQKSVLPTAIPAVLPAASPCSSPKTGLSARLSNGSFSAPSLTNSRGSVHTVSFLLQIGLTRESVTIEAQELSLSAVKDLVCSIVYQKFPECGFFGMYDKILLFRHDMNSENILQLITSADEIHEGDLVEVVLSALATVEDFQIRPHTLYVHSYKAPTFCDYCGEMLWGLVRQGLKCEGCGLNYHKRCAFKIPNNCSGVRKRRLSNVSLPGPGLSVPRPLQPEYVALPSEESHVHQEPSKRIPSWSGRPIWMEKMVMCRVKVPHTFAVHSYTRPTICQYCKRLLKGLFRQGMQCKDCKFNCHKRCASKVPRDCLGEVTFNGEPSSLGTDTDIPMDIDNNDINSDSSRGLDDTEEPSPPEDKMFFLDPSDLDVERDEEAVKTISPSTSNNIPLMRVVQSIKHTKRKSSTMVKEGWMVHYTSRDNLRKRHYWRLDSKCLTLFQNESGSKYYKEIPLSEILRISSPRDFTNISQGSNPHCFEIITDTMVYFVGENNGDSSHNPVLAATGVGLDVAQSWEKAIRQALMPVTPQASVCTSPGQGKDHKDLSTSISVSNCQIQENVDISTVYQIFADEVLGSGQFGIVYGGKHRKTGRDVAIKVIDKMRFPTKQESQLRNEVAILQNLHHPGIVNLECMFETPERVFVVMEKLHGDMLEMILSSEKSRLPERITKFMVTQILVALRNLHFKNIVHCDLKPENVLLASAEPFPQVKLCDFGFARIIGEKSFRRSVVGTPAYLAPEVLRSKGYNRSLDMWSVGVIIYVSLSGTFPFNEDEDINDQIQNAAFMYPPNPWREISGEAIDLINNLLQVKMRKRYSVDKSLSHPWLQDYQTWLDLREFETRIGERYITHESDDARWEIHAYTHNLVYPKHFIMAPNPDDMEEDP

[32] = target: PRKG2 (Homo sapiens, UniProt Q13237); experiment: kinase panel; type: biochemical
[33] = target: PYK2 (Homo sapiens, UniProt Q14289); experiment: kinase panel; type: biochemical
[34] = target: CHEK2 (Homo sapiens, UniProt O96017); experiment: kinase panel; type: biochemical
[35] = target: MAP4K2 (Homo sapiens, UniProt Q12851); experiment: kinase panel; type: biochemical
[36] = target: Alpha1A adrenergic (Homo sapiens, UniProt P35348); experiment: Alpha1A adrenergic calcium flux assay; type: cell-based
[37] = target: Beta 1 adrenergic receptor (Homo sapiens, UniProt P08588); experiment: Beta 1 adrenergic receptor assay; type: binding
[38] = target: EGFR L858R/T790M in H1975 cells (Homo sapiens, UniProt P00533, L858R/T790M); experiment: EGFR phosphorylation by western blotting; type: cell-based; conditions: western blot, 3h
[39] = system: EGFR signaling in L858R/T790M/C797S mice; experiment: Pharmacodynamic study, western blotting of tumor nodules; type: in vivo, mouse; conditions: EAI045 in combination with cetuximab, 2 doses
Procedure, shortened: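 Transgenic mice were induced at 6 weeks: exon19del/T790M by doxycycline diet, L858R/T790M/C797S by intranasal Ad-Cre. […] Tumor nodules were lysed and protein-equalized for western blotting. Bands were detected by HRP chemiluminescence. Multiple independent tumors were analyzed.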

[40] = system: panel of 250 protein kinases; experiment: Profiling against a panel of 250 protein kinases; type: biochemical; conditions: 1 μM EAI045

AKT2, sequence (P31751 whole entry): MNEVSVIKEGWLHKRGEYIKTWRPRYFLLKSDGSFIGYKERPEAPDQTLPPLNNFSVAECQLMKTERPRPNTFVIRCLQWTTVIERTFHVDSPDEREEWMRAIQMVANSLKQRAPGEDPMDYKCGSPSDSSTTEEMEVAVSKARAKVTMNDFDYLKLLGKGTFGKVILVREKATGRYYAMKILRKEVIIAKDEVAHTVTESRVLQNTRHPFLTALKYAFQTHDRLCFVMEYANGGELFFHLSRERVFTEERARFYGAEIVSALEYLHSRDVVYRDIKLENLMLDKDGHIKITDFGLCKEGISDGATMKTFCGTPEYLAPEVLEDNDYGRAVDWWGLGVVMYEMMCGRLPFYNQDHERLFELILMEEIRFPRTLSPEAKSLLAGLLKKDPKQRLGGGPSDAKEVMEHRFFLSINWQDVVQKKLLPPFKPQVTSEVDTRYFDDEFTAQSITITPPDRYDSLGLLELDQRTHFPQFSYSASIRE
AKT3, sequence (Q9Y243 whole entry): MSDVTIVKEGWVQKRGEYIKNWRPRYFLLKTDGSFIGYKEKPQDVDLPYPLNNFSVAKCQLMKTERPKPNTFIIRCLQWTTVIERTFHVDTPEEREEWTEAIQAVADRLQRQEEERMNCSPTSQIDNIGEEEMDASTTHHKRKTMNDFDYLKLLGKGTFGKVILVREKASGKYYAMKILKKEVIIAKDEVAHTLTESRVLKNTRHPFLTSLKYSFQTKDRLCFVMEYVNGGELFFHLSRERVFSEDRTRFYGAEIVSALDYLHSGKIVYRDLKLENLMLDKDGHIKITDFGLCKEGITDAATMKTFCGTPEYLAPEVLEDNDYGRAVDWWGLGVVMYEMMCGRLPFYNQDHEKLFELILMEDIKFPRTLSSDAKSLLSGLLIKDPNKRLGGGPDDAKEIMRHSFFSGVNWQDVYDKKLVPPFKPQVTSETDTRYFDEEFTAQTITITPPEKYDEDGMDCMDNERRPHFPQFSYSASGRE

O=C(Nc1nccs1)C(c1cc(F)ccc1O)N1Cc2ccccc2C1=O (stereo not shown) [EAI045, 2-(5-fluoro-2-hydroxyphenyl)-2-(1-oxo-2,3-dihydro-1H-isoindol-2-yl)-N-(1,3-thiazol-2-yl)acetamide]
inhibition at 1 µM [1]: 0% | inhibition at 1 µM [2]: 0% | inhibition at 1 µM [3]: 0% | inhibition at 1 µM [4]: 0% | inhibition at 1 µM [5]: 0% | inhibition at 1 µM [6]: 0% | inhibition at 1 µM [7]: 0% | inhibition at 1 µM [8]: 0% | inhibition at 1 µM [9]: 0% | inhibition at 1 µM [10]: 0% | inhibition at 1 µM [11]: 0% | inhibition at 1 µM [12]: 0% | inhibition at 1 µM [13]: 0% | inhibition at 1 µM [14]: 0% | inhibition at 1 µM [15]: 0% | inhibition at 1 µM [16]: 0% | inhibition at 1 µM [17]: 0% | inhibition at 1 µM [18]: 0% | inhibition at 1 µM [19]: 0% | inhibition at 1 µM [20]: 0% | inhibition at 1 µM [21]: 0% | inhibition at 1 µM [22]: 0% | inhibition at 1 µM [23]: 0% | inhibition at 1 µM [24]: 0% | inhibition at 1 µM [25]: 7% | inhibition at 1 µM [26]: 1% | inhibition at 1 µM [27]: 4% | inhibition at 1 µM [28]: 0% | inhibition at 1 µM [29]: 0% | inhibition at 1 µM [30]: 0% | inhibition at 1 µM [31]: 0% | inhibition at 1 µM [32]: 8% | inhibition at 1 µM [33]: 4% | inhibition at 1 µM [34]: 0% | inhibition at 1 µM [35]: 0% | IC50 [36]: > 30 µM | IC50 [37]: > 30 µM | EGFR autophosphorylation [38]: potently decreased, but did not completely eliminate EGFR autophosphorylation | phosphorylation of EGFR and downstream signaling proteins in tumors [39]: effectively inhibited | inhibition of other kinases in the panel [40]: ≤ 20%
